Measurements as given in ChEMBL document CHEMBL1139507, “Application of phosphoramidate pronucleotide technology to abacavir leads to a significant enhancement of antiviral potency” (J Med Chem, 2005).
Values joined by “and” are separate entries in the source; they are usually repeats but may differ in a detail not shown here. Equal values may be shown once.

How the values were obtained:
[1] = tested on: HepG2; assay: Cytostatic concentration required to inhibit Hep G2.2.15 cell proliferation; format: functional, Homo sapiens
How it was run: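 Growth inhibition of HepG2 2.2.15 human hepatoma cells (constitutively HBV-producing) measured; CC50 = 50% cytostatic concentration.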

[2] = tested on: Human immunodeficiency virus 1; assay: Effective concentration against human immunodeficiency virus type 1 in MT-4 cells; format: functional, organism-based, MT4
[3] = tested on: MT4; assay: Cytostatic concentration required to inhibit MT-4 cell proliferation; format: functional, Homo sapiens
[4] = tested on: Hepatitis B virus; assay: Effective concentration againstHBV in Hep G2.2.15 cells; format: functional, organism-based, HepG2 2.2.15
How it was run: (§1)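 Anti-HBV activity assayed in HepG2 2.2.15 human hepatoma cells, which constitutively produce HBV; EC50 = 50% effective concentration.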

[5] = tested on: Hepatitis B virus; assay: Effective concentration against HBV in Hep G2.2.15 cells; format: functional, organism-based, HepG2 2.2.15; how it was run: as §1
[6] = tested on: HepG2; assay: Cytostatic concentration required to inhibit Hep G2 cell proliferation; format: functional; conditions: Homo sapiens
[7] = tested on: Human immunodeficiency virus 1; assay: Effective concentration against human immunodeficiency virus type 1 in CEM cells; format: functional, organism-based; conditions: Human immunodeficiency virus 1, CCRF-CEM
How it was run: (§2)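 HIV-1- and HIV-2-induced cytopathicity in CEM cell cultures, scored at day 4 by microscopic examination of virus-induced giant cell formation; EC50 = concentration inhibiting cytopathicity by 50%.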

[8] = tested on: Human immunodeficiency virus 2; assay: Effective concentration against human immunodeficiency virus type 2 in CEM cells; format: functional, organism-based; conditions: Human immunodeficiency virus 2, CCRF-CEM; how it was run: as §2
[9] = tested on: Human immunodeficiency virus 2; assay: Effective concentration against human immunodeficiency virus type 2 in MT-4 cells; format: functional, organism-based; conditions: Human immunodeficiency virus 2, MT4
[10] = tested on: CCRF-CEM; assay: Cytostatic concentration required to inhibit CEM cell proliferation; format: functional; conditions: Homo sapiens
[11] = Human immunodeficiency virus 1, MT4
[12] = Hepatitis B virus, HepG2 2.2.15

Question: What does the source list for `COC(=O)[C@@H](C)NP(=O)(OC[C@@H]1C=C[C@H](n2cnc3c(NC4CC4)nc(N)nc32)C1)Oc1ccccc1` (stereo in doubt; 3a)?
Answer: CC50 [1]: 10000 nM; EC50 ([2]; mt4): 27 nM; CC50 [3]: 1000 nM; EC50 ([4]; hepg2 2.2.15): 400 nM

Question: How did the CC50 [1] turn out when `COC(=O)[C@@H](C)NP(=O)(OC[C@@H]1C=C[C@H](n2cnc3c(NC4CC4)nc(N)nc32)C1)Oc1ccccc1` (stereo in doubt; 3b) was run?
Answer: 35000 nM

Question: What about the EC50 ([2]; mt4) of the same compound?
Answer: 110 nM

Question: What about the CC50 [3] of the same compound?
Answer: 4000 nM

Question: And the EC50 ([5]; hepg2 2.2.15)?
Answer: 1500 nM

Question: Which CC50 [6] does the source give for `COC(=O)CNP(=O)(OC[C@@H]1C=C[C@H](n2cnc3c(NC4CC4)nc(N)nc32)C1)Oc1ccccc1` (some centres not stated) here?
Answer: 58000 nM

Question: What about the EC50 [7] of the same compound?
Answer: 1800 nM

Question: And the EC50 [2, 11]?
Answer: 7200 nM

Question: What about the EC50 [8] of the same compound?
Answer: 2000 nM

Question: And the EC50 [9]?
Answer: 5400 nM

Question: And the CC50 [10]?
Answer: > 56000 nM

Question: And the CC50 ([3]; Homo sapiens, MT4)?
Answer: 8500 nM

Question: What about the EC50 [5, 12] of the same compound?
Answer: 1000 nM

Question: What does the source list for `COC(=O)[C@@H](C)NP(=O)(OC[C@@H]1C=C[C@H](n2cnc3c(NC4CC4)nc(N)nc32)C1)Oc1ccccc1` (stereo in doubt; 3a,b)?
Answer: CC50 [6]: 17000 nM; CC50 [1]: 17000 nM; EC50 [7]: 50 nM; EC50 ([2]; mt4): 200 nM and 37 nM; EC50 [8]: 50 nM; EC50 [9]: 260 nM; CC50 [10]: 13000 nM; CC50 [3]: 4300 nM and 4600 nM; EC50 [4, 12]: 550 nM; EC50 ([5]; hepg2 2.2.15): 550 nM

Question: Which results are given for `CCOC(=O)[C@@H](C)NP(=O)(OC[C@@H]1C=C[C@H](n2cnc3c(NC4CC4)nc(N)nc32)C1)Oc1ccccc1` (stereo in doubt; 6a,b)?
Answer: CC50 [1]: 18000 nM; EC50 ([2]; mt4): 15.5 nM; CC50 [3]: 4600 nM

Question: For `C[C@@H](NP(=O)(OC[C@@H]1C=C[C@H](n2cnc3c(NC4CC4)nc(N)nc32)C1)Oc1ccccc1)C(=O)OC(C)(C)C` (some centres not stated), which CC50 [6] is on record?
Answer: 11000 nM

Question: What about the EC50 [7] of the same compound?
Answer: 3700 nM

Question: What about the EC50 [2, 11] of the same compound?
Answer: 6600 nM

Question: And the EC50 [8]?
Answer: 6000 nM

Question: What about the EC50 [9] of the same compound?
Answer: 3400 nM

Question: And the CC50 [10]?
Answer: 8600 nM

Question: And the CC50 ([3]; Homo sapiens, MT4)?
Answer: 2100 nM

Question: And the EC50 [5, 12]?
Answer: 5000 nM

Question: Which CC50 [6] does the source give for `CC(C)OC(=O)[C@@H](C)NP(=O)(OC[C@@H]1C=C[C@H](n2cnc3c(NC4CC4)nc(N)nc32)C1)Oc1ccccc1` (some centres not stated) here?
Answer: 17000 nM

Question: What about the EC50 [7] of the same compound?
Answer: 50 nM

Question: What about the EC50 [2, 11] of the same compound?
Answer: 200 nM

Question: What about the EC50 [8] of the same compound?
Answer: 50 nM

Question: What about the EC50 [9] of the same compound?
Answer: 260 nM

Question: What about the CC50 [10] of the same compound?
Answer: 13000 nM

Question: What about the CC50 ([3]; Homo sapiens, MT4) of the same compound?
Answer: 4600 nM

Question: What about the EC50 [5, 12] of the same compound?
Answer: 550 nM

Question: Which CC50 [1] does the source give for `CCOC(=O)[C@@H](C)NP(=O)(OC[C@@H]1C=C[C@H](n2cnc3c(NC4CC4)nc(N)nc32)C1)Oc1ccccc1` (stereo in doubt; 6a) here?
Answer: 7500 nM

Question: And the EC50 ([2]; mt4)?
Answer: 15.5 nM

Question: What about the CC50 [3] of the same compound?
Answer: 950 nM

Question: And the EC50 ([5]; hepg2 2.2.15)?
Answer: 200 nM

Question: With `COC(=O)C(C)(C)NP(=O)(OC[C@@H]1C=C[C@H](n2cnc3c(NC4CC4)nc(N)nc32)C1)Oc1ccccc1` (some centres not stated) as the compound, how does the CC50 [6] read?
Answer: 5500 nM

Question: And the EC50 [7]?
Answer: 67 nM

Question: What about the EC50 [2, 11] of the same compound?
Answer: 140 nM

Question: What about the EC50 [8] of the same compound?
Answer: 64 nM

Question: And the EC50 [9]?
Answer: 110 nM

Question: And the CC50 [10]?
Answer: > 130000 nM

Question: What about the CC50 ([3]; Homo sapiens, MT4) of the same compound?
Answer: 8100 nM

Question: And the EC50 [5, 12]?
Answer: 19 nM

Question: Which results are given for `COC(=O)[C@H](C)NP(=O)(OC[C@@H]1C=C[C@H](n2cnc3c(NC4CC4)nc(N)nc32)C1)Oc1ccccc1` (some centres not stated)?
Answer: CC50 [6]: 52000 nM; EC50 [7]: 1400 nM; EC50 [2, 11]: 3400 nM; EC50 [8]: 4500 nM; EC50 [9]: 4100 nM; CC50 [10]: 46000 nM; CC50 ([3]; Homo sapiens, MT4): 4500 nM; EC50 [5, 12]: 1300 nM

Question: For `CCOC(=O)[C@@H](C)NP(=O)(OC[C@@H]1C=C[C@H](n2cnc3c(NC4CC4)nc(N)nc32)C1)Oc1ccccc1` (stereo in doubt; 6), which CC50 [6] is on record?
Answer: 18000 nM

Question: What about the EC50 [7] of the same compound?
Answer: 70 nM

Question: What about the EC50 ([2]; mt4) of the same compound?
Answer: 200 nM

Question: And the EC50 [8]?
Answer: 61 nM

Question: And the EC50 [9]?
Answer: 210 nM

Question: What about the CC50 [10] of the same compound?
Answer: 12000 nM

Question: And the CC50 [3]?
Answer: 8600 nM

Question: What about the EC50 [5, 12] of the same compound?
Answer: 350 nM

Question: Which CC50 [1] does the source give for `CCOC(=O)[C@@H](C)NP(=O)(OC[C@@H]1C=C[C@H](n2cnc3c(NC4CC4)nc(N)nc32)C1)Oc1ccccc1` (stereo in doubt; 6b) here?
Answer: 35000 nM

Question: And the EC50 ([2]; mt4)?
Answer: 140 nM

Question: What about the CC50 [3] of the same compound?
Answer: 5000 nM

Question: What about the EC50 ([5]; hepg2 2.2.15) of the same compound?
Answer: 270 nM
